From ChEMBL document CHEMBL4699631, “Antimalarial and anti-inflammatory activities of new chloroquine and primaquine hybrids: Targeting the blockade of malaria parasite transmission” (Bioorg Med Chem, 2020)
Calls of active or inactive are those of the source. The calls are words filed in the database; no cut-off is given here.

Columns and labels:
[1] = tested on: Plasmodium falciparum; assay: Antimalarial activity against Plasmodium falciparum CQR (W2 clone) infected in human erythrocyte assessed as reduction in parasite growth incubated for 48 hrs by SYBR assay; assay type: functional, organism-based
Procedure, shortened: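 W2 parasites cultured in A+ human erythrocytes in RPMI 1640 with ALBUMAX II, candle jar, 37 °C. Rings synchronized with sorbitol, then exposed to serial dilutions at 0.5% parasitemia and 2% hematocrit for 48 h at 37 °C. Lysis buffer with SYBR Safe, 30 min in the dark, fluorescence read at ex 485 nm. IC50 from sigmoid curve fit against drug-free control.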

[2] = Selectivity index, ratio of MDL50 for monkey BGM cells to IC50 for Plasmodium falciparum CQR (W2 clone) infected in human Erythrocyte; assay type: toxicity
Procedure, shortened: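 SI calculated as MLD50 in BGM cells (neutral red, 24 h) divided by IC50 against P. falciparum W2 (SYBR, 48 h).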

[3] = Cytotoxicity against monkey BGM cells assessed as reduction in cell viability incubated for 24 hrs by neutral red dye based assay; details: chlorocebus aethiops, read-out: MDL50
Procedure, shortened: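 BGM monkey kidney cells grown in RPMI 1640 with 10% heat-inactivated fetal serum and gentamicin, 5% CO2, 37 °C. Cells allowed to adhere for 24 h, then exposed to compounds at 1000–1 μg/mL for 24 h. Neutral red uptake for 3 h, formaldehyde/CaCl2 fix, alcohol-acetic acid elution, absorbance at 540 nm. Viability taken as percent of untreated cells after background subtraction. MLD50 derived from this.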

[4] = Cytotoxicty against mouse J774.A1 cells assessed as cell viability at 50 uM incubated for 24 hrs by resazurin dye based assay (reference value: 100 %); details: read-out: Activity
Procedure, shortened: (§1)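 J774A.1 macrophages grown in DMEM with 10% FBS and 0.1% gentamycin, seeded at 1×10^5 cells/well. Exposed to compounds at 0, 12.5, 25, 50 or 100 μM for 24 h. Resazurin (10 μg/ml) added for 3 h, then fluorescence read. Run in triplicate. Viability given as percent of 0.2% DMSO-treated cells.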

[5] = Cytotoxicty against mouse J774.A1 cells assessed as cell viability at 25 uM incubated for 24 hrs by resazurin dye based assay (reference value: 100 %); details: read-out: Activity; procedure, shortened: as §1
[6] = Cytotoxicty against mouse J774.A1 cells assessed as cell viability at 100 uM incubated for 24 hrs by resazurin dye based assay (reference value: 100 %); details: read-out: Activity; procedure, shortened: as §1
[7] = Cytotoxicty against mouse J774.A1 cells assessed as cell viability at 12.5 uM incubated for 24 hrs by resazurin dye based assay (reference value: 100 %); details: read-out: Activity; procedure, shortened: as §1
[8] = tested on: J774.A1; assay: Inhibition of LPS-induced TNFalpha production in mouse J774.A1 cells incubated for 24 hrs by ELISA; assay type: functional, cell-based; details: dose microM 0.5-25, time 24.0 hrs
Procedure, shortened: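 J774A.1 cells seeded at 2×10^6 cells/well. Pretreated with vehicle, dexamethasone 1 μM, or compounds at 0.5–25 μM. Stimulated with LPS 100 ng/ml for 24 h. Supernatants stored at −20 °C, then TNFα measured by sandwich ELISA in pg/mL. Triplicate, mean ± SEM.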

[9] = tested on: Plasmodium berghei; assay: Antimalarial activity against Plasmodium berghei NK65 infected in mouse assessed as parasite growth at 25 mg/kg, po administered for 3 days and measured on day 5 Giemsa staining based assay relative to control; assay type: functional; details: time 5 day
Procedure, shortened: (§2)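 P. berghei NK65 kept by weekly blood passage in mice. Mice inoculated i.p. with 1×10^6 infected erythrocytes, randomized after about 24 h into groups of five. Oral dosing once daily for three days, vehicle 3% DMSO in RPMI. Test compounds given at 25 mg/kg, CQ control at 20 mg/kg. Parasitemia read on Giemsa-stained thin smears on days 5 and 7 and expressed relative to untreated mice.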

[10] = tested on: J774.A1; assay: Inhibition of LPS-induced NO production in mouse J774.A1 cells incubated for 24 hrs by Griess reagent based assay; assay type: functional, cell-based; details: dose microM 0.5-25, time 24.0 hrs
Procedure, shortened: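 Compounds made as 10 mM DMSO stocks and diluted in medium. J774A.1 cells pre-incubated with compounds at 25 μM for screening, or 0.5–25 μM for dose-response, with dexamethasone 1 μM or 0.2% DMSO as controls. Stimulated with LPS 37.5 ng/ml plus IFNγ 25 U/ml for 24 h at 37 °C, 5% CO2. Supernatant nitrite measured by Griess at 540 nm. Triplicate, mean ± SEM.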

[11] = tested on: Plasmodium berghei; assay: Antimalarial activity against Plasmodium berghei NK65 infected in mouse assessed as increase in mouse survival rate at 25 mg/kg, po administered for 3 days and observed for 7 days; assay type: functional, organism-based; details: time 7.0 day
[12] = tested on: Plasmodium berghei; assay: Antimalarial activity against Plasmodium berghei NK65 infected in mouse assessed as parasite growth at 25 mg/kg, po administered for 3 days and measured on day 7 Giemsa staining based assay; assay type: functional; details: time 7 day; procedure, shortened: as §2
[13] = tested on: Plasmodium berghei; assay: Antimalarial activity against Plasmodium berghei NK65 infected in mouse assessed as parasite growth at 20 mg/kg, po administered for 3 days and measured on day 5 Giemsa staining based assay relative to control; assay type: functional; details: time 5 day; procedure, shortened: as §2
[14] = tested on: Plasmodium berghei; assay: Antimalarial activity against Plasmodium berghei NK65 infected in mouse assessed as parasite growth at 20 mg/kg, po administered for 3 days and measured on day 7 Giemsa staining based assay relative to control; assay type: functional; details: time 7 day; procedure, shortened: as §2
[15] = tested on: Plasmodium berghei; assay: Antimalarial activity against Plasmodium berghei NK65 infected in mouse assessed as increase in mouse survival at 20 mg/kg, po administered for 3 days and observed for 7 days; assay type: functional, organism-based; details: time 7.0 day

Row | SMILES | IC50 [1] [µM] | selectivity ratio [2] | CC50 at 24 h [3] [µM] | viability at 24 h, 50 µM [4] [%] | viability at 24 h, 25 µM [5] [%] | viability at 24 h, 100 µM [6] [%] | viability at 24 h, 12.5 µM [7] [%] | other results
1 | CC(=O)Nc1ccc(Cl)cc1C(=O)C(=O)NCCNc1ccnc2cc(Cl)ccc12 | 0.52 | 292 | 152 |  |  |  |  | 
2 | CC(=O)Nc1ccc(Cl)cc1C(=O)C(=O)NCCCCNc1ccnc2cc(Cl)ccc12 | 3.18 | 29 | 91.1 |  |  |  |  | 
3 | COc1cc(NC(C)CCCNC(=O)C(=O)c2cc(Cl)ccc2NC(C)=O)c2ncccc2c1 (stereo unspecified) | 7.7 | > 20 | 164 | 77.6 | 100 | 54.6 | 100 | 
4 | COc1cc(NC(C)CCCNC(=O)C(=O)c2cc(Br)ccc2NC(C)=O)c2ncccc2c1 (stereo unspecified) | 2.5 | > 100 | 309 | 75.5 | 100 | 75.8 | 100 | 
5 | CC(=O)Nc1ccccc1C(F)(F)C(=O)NCCCNc1ccnc2cc(Cl)ccc12 | 0.4 | > 250 | 99 | 91.5 | 100 | 33.3 | 100 | 
6 | COc1cc(NC(C)CCCNC(=O)C(F)(F)c2cc(Br)ccc2NC(C)=O)c2ncccc2c1 (stereo unspecified) | 3.5 | > 520 | > 1820 |  |  |  |  | 
7 | COc1cc(NC(C)CCCNC(=O)C(F)(F)c2cc(C)ccc2NC(C)=O)c2ncccc2c1 (stereo unspecified) | 20.7 |  |  |  |  |  |  | 
8 | CC(=O)Nc1ccccc1C(=O)C(=O)NCCNc1ccnc2cc(Cl)ccc12 | 0.71 | > 300 | 261 |  |  |  |  | 
9 | CC(=O)Nc1ccc(C)cc1C(=O)C(=O)NCCCCNc1ccnc2cc(Cl)ccc12 | 0.84 |  |  |  |  |  |  | 
10 | CC(=O)Nc1ccc(Br)cc1C(=O)C(=O)NCCCNc1ccnc2cc(Cl)ccc12 | 0.38 | 270 | 103 |  |  |  |  | 
11 | CC(=O)Nc1ccc(C)cc1C(=O)C(=O)NCCCNc1ccnc2cc(Cl)ccc12 | 0.22 |  |  |  |  |  |  | 
12 | CC(=O)Nc1ccc(Cl)cc1C(=O)C(=O)NCCCNc1ccnc2cc(Cl)ccc12 | 0.12 | 258 | 30.9 | 82.7 | 100 | 10.7 | 100 | inhibition [8]: Dose-dependent effect; Activity [9]: 0%; inhibition [10]: Dose-dependent effect; Activity [11]: Active; Activity [12]: 0%
13 | CC(=O)Nc1ccccc1C(=O)C(=O)NCCCCNc1ccnc2cc(Cl)ccc12 | 0.18 | > 700 | 124 | 83.4 | 100 | 10.1 | 98.4 | inhibition [8]: inactive; Activity [9]: 0%; Activity [12]: 2%
14 | CC(=O)Nc1ccc(Cl)cc1C(F)(F)C(=O)NCCCNc1ccnc2cc(Cl)ccc12 | 0.5 | > 1300 | 654 | 87.5 | 95.5 | 10.4 | 100 | inhibition [8]: Dose-dependent effect; inhibition [10]: Dose-dependent effect
15 | COc1cc(NC(C)CCCNC(=O)C(F)(F)c2ccccc2NC(C)=O)c2ncccc2c1 (stereo unspecified) | 25.5 | 4 | 113 |  |  |  |  | 
16 | COc1cc(NC(C)CCCNC(=O)C(=O)c2cc(C)ccc2NC(C)=O)c2ncccc2c1 (stereo unspecified) | 25.3 | > 80 | > 2160 |  |  |  |  | 
17 | CC(=O)Nc1ccccc1C(=O)C(=O)NCCCNc1ccnc2cc(Cl)ccc12 | 0.2 | > 400 | 91.7 | 89.1 | 100 | 67.6 | 100 | Activity [9]: 0%; Activity [11]: Active; Activity [12]: 15%
18 | CC(=O)Nc1ccccc1C(F)(F)C(=O)NCCCCNc1ccnc2cc(Cl)ccc12 | 2.7 | > 50 | 140 | 83.7 | 100 | 10.4 | 100 | 
19 | CC(=O)Nc1ccc(C)cc1C(=O)C(=O)NCCNc1ccnc2cc(Cl)ccc12 | 0.49 | > 170 | > 84 |  |  |  |  | 
20 | CCN(CC)CCCC(C)Nc1ccnc2cc(Cl)ccc12 (stereo unspecified) [CHLOROQUINE] |  |  | 457 |  |  |  |  | Activity [13]: 99%; Activity [14]: 99%; Activity [15]: Active
21 | COc1cc(NC(C)CCCNC(=O)C(=O)c2ccccc2NC(C)=O)c2ncccc2c1 (stereo unspecified) | 26.8 |  |  |  |  |  |  | 
